# From PubChem BioAssay
# Beta2AR agonist – agonists of human beta-2 adrenergic receptor inducing internalization; P07550; Am2.2-beta2AR cells, FAP receptor internalization, flow cytometry; response, % (concentration not given with the values); actives 0.43% (n = 340,000);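 active = response above a set limit, near 3 SD of response in nonfluorescent compounds, cut at about 42% in these data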
# APJ ag – agonists of human APJ apelin receptor. actives 0.11% (n = 330,000). CHO-K1 APJ PathHunter beta-arrestin, luminescence; 0% DMSO wells, 100% apelin. activation, % at 20 µM. AID 2520;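 active = activation more than six SD over the plate average, tested at 20 µM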;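 note: 0% = DMSO alone and 100% = apelin-13 at 10 nM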
#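 system = engineered CHO-K1 APJ arrestin reporter cells | input = 1000 cells per well | timing = overnight seeding, 90 min compound at 25 °C, 1 h detection | measured by = enzyme-fragment complementation luminescence | read-out = beta-arrestin recruitment to APJ as agonist activity, luminescent signal | control set = negative DMSO alone, positive Apelin-13 at 10 nM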
# APJ antag – antagonists of human APJ apelin receptor; CHO-K1 APJ beta-arrestin complementation, luminescence; AID 2521; inhibition, % at 20 µM; actives 0.32% (n = 330,000);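 active = inhibition above about 40% at 20 µM, limit read from the data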;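 note: cells challenged with 10 nM apelin-13 agonist together with compound; plate controls were apelin-13 plus DMSO wells for no effect and DMSO wells lacking apelin-13 for full effect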
# CXCR6 block – CXCR6 (human) receptor inhibition | O00574 | CHO-K1 PathHunter CXCR6 beta-arrestin, luminescence | inhibition, % at 20 µM | actives 0.36% (n = 360,000); in the data active = inhibition above about 34%, passing the limit was not always enough;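 note: antagonist mode with CXCL16 agonist at 10 nM final; 0% = 10 nM CXCL16 with DMSO and 100% = unstimulated wells without agonist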
# Target sequence (O00574 whole entry, looked up): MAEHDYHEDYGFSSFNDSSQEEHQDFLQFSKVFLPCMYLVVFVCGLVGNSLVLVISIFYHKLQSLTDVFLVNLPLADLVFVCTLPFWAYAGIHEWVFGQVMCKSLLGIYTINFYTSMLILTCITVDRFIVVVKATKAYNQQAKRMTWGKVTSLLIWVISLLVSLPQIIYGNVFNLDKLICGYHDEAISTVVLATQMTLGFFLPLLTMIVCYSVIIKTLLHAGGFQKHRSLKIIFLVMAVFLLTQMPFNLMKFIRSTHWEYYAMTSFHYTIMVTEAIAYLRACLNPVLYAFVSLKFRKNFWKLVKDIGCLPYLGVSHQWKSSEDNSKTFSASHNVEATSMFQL
# EBI2 block – blocks human EBI2 receptor beta-arrestin signaling. inhibition, % at 5 µM. EBI2 beta-arrestin recruitment, luminescence, 7a,25-OHC stimulated. P32249. actives 0.81% (n = 360,000). AID 651636; in the data active = inhibition above about 38%;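 note: enzyme fragment complementation signal reports receptor beta-arrestin coupling in cells; 0% = agonist plus DMSO wells and 100% = wells without agonist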
# CCR6 antagonist – blocks CCL20-driven beta-arrestin recruitment at human CCR6; CHO-K1 CCR6 PathHunter beta-arrestin, luminescence, CCL20-stimulated; inhibition, % at 20 µM; actives 0.49% (n = 340,000); AID 493098;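 active = compounds whose inhibition of the agonist-driven luminescence signal at 20 µM reaches about 50%, limit read from the data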;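 note: cells stimulated with CCL20 at 14 nM final; plate controls were DMSO with CCL20 for no effect and DMSO without agonist for full effect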
# EBI2 conf – EBI2 (human) antagonism, single concentration confirmation | shares compounds with EBI2 block | EBI2 beta-arrestin luminescence, 7a,25-OHC antagonism | inhibition, % at 5 µM | actives 29% (n = 2,400) | AID 651997;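 active = inhibition of at least 50%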
# EBI2 agonist – counter-screen for EBI2 antagonists: EBI2 agonist activity; EBI2-expressing cells, agonist mode, luminescence, 60 min; 0% vehicle, 100% 7α,25-dihydroxycholesterol control; AID 652000; shares compounds with EBI2 block; activation, % at 5 µM; 2,400 tested, under 10 active;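 active = activation of at least 50%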
# bGal counter – beta-galactosidase inhibition counter-screen; inhibition, % at 5 µM; AID 652176; purified beta-galactosidase, luminescent Galacton Star, 15 min; actives 1% (n = 2,400); shares compounds with EBI2 block;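 active = replicate-average signal at least 3 plate SD below neutral wells, shown as high inhibition, flagging enzyme-inhibiting false positives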;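 note: 0% = DMSO wells with enzyme and 100% = wells lacking enzyme; higher means stronger loss of beta-gal luminescence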
# Starred values were filed as active, the others as inactive; nt = no result shown. Hits are enriched below; roughly 1.8% of the tested compounds scored in any of these assays.
SMILES,Beta2AR agonist,APJ ag,APJ antag,CXCR6 block,EBI2 block,CCR6 antagonist,EBI2 conf,EBI2 agonist,bGal counter
CCOc1c(OC(C)=O)ccc(/C=C2\N=C(SCC)SC2=O)c1[N+](=O)[O-],10,-4,12,20,-4,39,nt,nt,nt
CCOc1ccc(-c2nc(N)nc(C)c2-c2ccc(OC)c(OC)c2)c(O)c1,-8,0,11,12,32,2,nt,nt,nt
COc1ccc(Nc2nc(-c3sc(C)nc3C)cs2)cc1,-11,-5,-20,-4,53*,-4,53*,-1,5
Cc1cccc(C)c1-n1nnnc1C1(C)CCC(=O)N1Cc1cccc(C(F)(F)F)c1 (centres undefined),nt,nt,nt,-8,4,nt,nt,nt,nt
O=C(c1cc(-c2ccc(Cl)cc2)n[nH]1)N1CCN(C(=O)c2ccco2)CC1,-12,-3,-6,-7,42*,-5,29,2,9
CCOC(=O)[C@H](C)N1[C@H](C)[C@H](c2ccccc2)Oc2ccc(Cl)cc2S1(=O)=O,10,nt,nt,2,46*,30,22,-1,-14
CCOC(=O)C1CCN(C(=O)c2cc3c(ccc4ccccc43)o2)CC1,11,-5,13,-5,78*,35,64*,-1,-11
O=C(NCC(c1ccco1)N1CCCC1)c1ccc(Cl)c(S(=O)(=O)N2CCc3ccccc32)c1 (centres undefined),12,1,-3,-6,0,17,nt,nt,nt
CCOc1ccc2nc(COC(=O)c3cccs3)c(C(=O)c3ccccc3)[n+]([O-])c2c1,-6,-2,5,4,47*,14,24,0,7
COc1ccc(NS(=O)CCCc2ccccc2)cc1 (centres undefined),nt,nt,nt,5,-10,nt,nt,nt,nt
Cc1ccc(S(=O)(=O)N2CCN(C(=O)CCCOc3ccc(Cl)cc3C)CC2)cc1,15,7,7,5,79*,14,44,1,2
COc1ccc2[nH]c(=O)c(C(c3nnnn3C3CCCCC3)N3CCN(C)CC3)cc2c1 (centres undefined),-5,-2,-1,-12,-5,12,nt,nt,nt
COc1cccc(C(=O)N2CCN(C(=O)COc3ccc4ccccc4c3)CC2)c1,5,-4,-7,1,95*,-3,78*,1,8
O=C(N/N=C/c1ccc(F)cc1)c1cccc(NC(=O)c2ccc(F)cc2)c1,11,7,-11,-11,-1,-2,nt,nt,nt
COc1ccc(Br)cc1CN(C)CC(O)COc1ccc(Br)cc1 (centres undefined),-6,-1,12,-7,91*,10,59*,-1,-12
Cc1cccc(/C=N\N=C\c2cccc(C)c2)c1,-4,-2,17,-4,12,5,nt,nt,nt
O=C1CCN(Cc2ccccc2)C=C1c1ccc(Br)cc1,-1,0,7,-8,84*,22,67*,-1,-6
C[C@H](CO)N1C[C@H](C)[C@@H](CN(C)Cc2ccc3cccnc3c2)OCc2cnnn2CCCC1=O,nt,nt,nt,-6,1,nt,nt,nt,nt
Fc1ccc(Nc2nc(NCc3ccccc3)nc3ccsc23)cc1,nt,nt,nt,-16,0,nt,nt,nt,nt
CC(Oc1ccc(F)cc1)C(=O)Nc1ccc2ccccc2c1 (centres undefined),-1,-1,-7,-2,50*,-2,30,1,-6
C[C@@H]1CN([C@@H](C)CO)C(=O)c2cc(-c3cccnc3)cnc2O[C@H]1CN(C)C(=O)c1cccc(F)c1,nt,nt,nt,-4,-1,nt,nt,nt,nt
Cc1ccccc1S(=O)(=O)N1C[C@H]2[C@H]3C(=O)N(c4ccccc4)C(=O)[C@H]3CC(=O)[C@H]2[C@@H]1c1ccc(Cl)cc1,nt,nt,nt,-5,-11,nt,nt,nt,nt
Cc1cc(C)cc(NC(=O)Nc2ccc3c(c2)N(C)C(=O)CS3)c1,18,1,2,-12,38*,-21,48,-1,-19
CCc1nc2ccc(C(=O)NCCOc3ccc(OC)cc3)cn2c1N(C)C(=O)COc1ccccc1,nt,nt,nt,-3,53*,nt,35,1,-1
Cc1cc2nc(-c3ccc(C#N)cc3)c(Cc3cccc(F)c3)n2c(C)c1Br,nt,nt,nt,5,44*,nt,43,-1,-16
SMILES,Beta2AR agonist,APJ ag,APJ antag,CXCR6 block,EBI2 block,CCR6 antagonist,EBI2 conf,EBI2 agonist,bGal counter
CC(=O)N1CCOc2ccc(S(=O)(=O)N3CCC(C(=O)NCc4ccc(F)cc4)CC3)cc21,7,3,22,-2,69*,-12,56*,2,-13
CCN(c1ccc(OC)cc1)S(=O)(=O)N1CCCC(C(=O)NCc2ccc(OC(C)C)cc2)C1 (centres undefined),nt,nt,nt,2,2,nt,nt,nt,nt
COc1ccc(C(C)=O)cc1CSc1nc2ccccc2c(=O)n1-c1ccccc1C,6,4,1,12,44*,2,23,1,7
Cc1cc(Cl)c2oc(C(=O)N3CCN(c4cnccn4)CC3)c(C)c2c1,nt,nt,nt,1,54*,nt,33,-1,-8
O=C1S/C(=C/c2ccc(N3CCOCC3)o2)C(=O)N1Cc1ccc(F)cc1,-67,0,22,8,19,14,nt,nt,nt
CCOc1ccc(/C=C2/SC(=S)N(C(C(=O)O)c3ccccc3)C2=O)cc1OCC (centres undefined),0,nt,nt,25,-7,30,nt,nt,nt
COc1ccccc1N1CCN(C(=O)c2cc3ccccc3[nH]2)CC1,4,3,5,-11,73*,5,55*,2,5
CCCOc1ccc(Oc2nc(-c3ccncc3)nc3ccccc23)cc1,0,-1,-1,2,50*,16,-1,-1,-13
O=C(CSc1ccc(Cl)cc1)Nc1ccccc1N1CCN(C(=O)c2ccc(Cl)cc2)CC1,4,0,-1,9,43*,11,14,0,5
COc1cc(/C=C(\C#N)C(=O)NCc2ccccc2)ccc1OCc1ccc(C(=O)O)cc1,3,1,13,6,-8,9,nt,nt,nt
O=C(Nc1cccc(C(F)(F)F)c1)c1ccc2sc([C@H]3C[C@H](O)[C@@H](CO)O3)nc2c1,nt,nt,nt,-4,5,nt,nt,nt,nt
